Data as given in ChEMBL document CHEMBL1671666, “Anti-human immunodeficiency virus activity, cross-resistance, cytotoxicity, and intracellular pharmacology of the 3'-azido-2',3'-dideoxypurine nucleosides” (Antimicrob Agents Chemother, 2009).

Tests used:
[1] = target: Human immunodeficiency virus type 1 reverse transcriptase (Human immunodeficiency virus 1) (UniProt Q72547); test: Activity at HIV1 reverse transcriptase measured after 30 mins
How it was run: (§1)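 Pre-steady-state rapid quench with purified WT HIV-1 RT. Quenched with 0.5 M EDTA between 10 ms and 30 min. Products resolved on 7 M urea-16% polyacrylamide gels. Gives kpol and Kd; selectivity = (kpol/Kd)dNTP/(kpol/Kd)NRTI-TP. At least three independent experiments, mean ± SD.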

[2] = target: Human immunodeficiency virus type 1 reverse transcriptase (Human immunodeficiency virus 1) (UniProt Q72547); test: Ratio of Kpol to Kd for HIV1 reverse transcriptase; how it was run: as §1
[3] = target: Human immunodeficiency virus type 1 reverse transcriptase (Human immunodeficiency virus 1) (UniProt Q72547); test: Selectivity, ratio of Kpol to Kd for TTP to Kpol to Kd for compound at HIV1 reverse transcriptase; how it was run: as §1
[4] = target: Human immunodeficiency virus type 1 reverse transcriptase (Human immunodeficiency virus 1, UniProt Q72547); test: Binding affinity to HIV1 reverse transcriptase; how it was run: as §1
[5] = target: Human immunodeficiency virus type 1 reverse transcriptase (Human immunodeficiency virus 1) (UniProt Q72547); test: Selectivity, ratio of Kpol to Kd for dCTP to Kpol to Kd for compound at HIV1 reverse transcriptase; how it was run: as §1
[6] = Half life in PHA-stimulated human PBMC after 12 hrs by LC-MS analysis; format: ADME, cell-based
[7] = target: Human immunodeficiency virus type 1 reverse transcriptase (Human immunodeficiency virus 1) (UniProt Q72547); test: Selectivity, ratio of Kpol to Kd for dGTP to Kpol to Kd for compound at HIV1 reverse transcriptase; how it was run: as §1
[8] = system: Human immunodeficiency virus 1; test: Antiviral activity against HIV1 infected in human HeLa P4/R5 cells assessed as inhibition of viral replication; format: functional, organism-based; conditions: Human immunodeficiency virus 1, HeLa
How it was run: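 Single-cycle assay in P4/R5 HeLa cells carrying an HIV LTR-driven, Tat-activated β-galactosidase gene. Cells kept in phenol red-free DMEM with 10% FBS and 0.5 μg/ml puromycin. Virus stock titred on these cells by threefold endpoint dilution (Reed-Muench). At least three independent experiments.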

[9] = system: Human immunodeficiency virus 1; test: Antiviral activity against HIV1 infected in human PBMC assessed as inhibition of viral replication; format: functional, organism-based
How it was run: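 PBMC from healthy seronegative donors, isolated on a Ficoll-Hypaque gradient and stimulated with PHA for 2-3 days before infection. At least three independent experiments.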

[10] = system: Human immunodeficiency virus 1; test: Antiviral activity against HIV1 infected in human MT2 cells assessed as inhibition of viral replication; format: functional, organism-based; conditions: Human immunodeficiency virus 1, MT2
[11] = system: Human immunodeficiency virus 1; test: Ratio of IC50 for HIV1 harboring reverse transcriptase K65R mutant infected in human HeLa P4/R5 cells to wild type HIV1 infected in human HeLa P4/R5 cells; format: functional
How it was run: (§2)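 Single-replication-cycle assay in P4/R5 cells: HeLa stably carrying a Tat-activated β-galactosidase gene under an HIV LTR promoter, grown in phenol red-free DMEM with 10% FBS and 0.5 μg/ml puromycin. Virus stocks were titred in P4/R5 cells by threefold endpoint dilution (Reed–Muench).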

[12] = system: Human immunodeficiency virus 1; test: Antiviral activity against HIV1 harboring reverse transcriptase K65R mutant infected in human HeLa P4/R5 cells assessed as inhibition of viral replication; format: functional, organism-based; conditions: Human immunodeficiency virus 1, HeLa; how it was run: as §2
[13] = Cytotoxicity against human MT2 cells after 2 to 4 days by MTT assay; format: cell-based
How it was run: (§3)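 Log-phase cells seeded at 5 × 10³ to 5 × 10⁴ cells/well with 10-fold serial compound dilutions. Incubated 2-4 days; viability read by MTT staining. CC50 from concentration-response curves by the median effect method. Mean of at least three independent experiments.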

[14] = system: Human immunodeficiency virus 1; test: Antiviral activity against HIV1 harboring reverse transcriptase M41L/D67N/K70R/L210W/T215Y/K219Q mutant infected in human HeLa P4/R5 cells assessed as inhibition of viral replication; format: functional, organism-based; conditions: Human immunodeficiency virus 1, HeLa; how it was run: as §2
[15] = system: Human immunodeficiency virus 1; test: Antiviral activity against HIV1 harboring reverse transcriptase Q151M mutant infected in human HeLa P4/R5 cells assessed as inhibition of viral replication; format: functional, organism-based; conditions: Human immunodeficiency virus 1, HeLa; how it was run: as §2
[16] = Cytotoxicity against human CEM cells after 2 to 4 days by MTT assay; format: cell-based; conditions: CEM cells (CCRF-CEM); how it was run: as §3
[17] = system: Human immunodeficiency virus 1; test: Antiviral activity against HIV1 harboring reverse transcriptase D67N/K70R/T215F/K219Q mutant infected in human HeLa P4/R5 cells assessed as inhibition of viral replication; format: functional, organism-based; conditions: Human immunodeficiency virus 1, HeLa; how it was run: as §2
[18] = system: Human immunodeficiency virus 1; test: Antiviral activity against HIV1 harboring reverse transcriptase M41L/L210W/T215Y mutant infected in human HeLa P4/R5 cells assessed as inhibition of viral replication; format: functional, organism-based; conditions: Human immunodeficiency virus 1, HeLa; how it was run: as §2
[19] = system: Human immunodeficiency virus 1; test: Antiviral activity against HIV1 harboring reverse transcriptase diserine insert between residues 69 and 70 infected in human HeLa P4/R5 cells assessed as inhibition of viral replication; format: functional, organism-based; conditions: Human immunodeficiency virus 1, HeLa; how it was run: as §2
[20] = Cytotoxicity against human PBMC after 2 to 4 days by MTT assay; format: cell-based; how it was run: as §3
[21] = system: Human immunodeficiency virus 1; test: Antiviral activity against HIV1 harboring reverse transcriptase M184V mutant infected in human HeLa P4/R5 cells assessed as inhibition of viral replication; format: functional, organism-based; conditions: Human immunodeficiency virus 1, HeLa; how it was run: as §2
[22] = system: Human immunodeficiency virus 1; test: Antiviral activity against HIV1 harboring reverse transcriptase M41L/D67N/K70R/T215F/K219Q mutant infected in human HeLa P4/R5 cells assessed as inhibition of viral replication; format: functional, organism-based; conditions: Human immunodeficiency virus 1, HeLa; how it was run: as §2
[23] = Cytotoxicity against human HeLa P4/R5 cells
[24] = system: Human immunodeficiency virus 1; test: Antiviral activity against HIV1 harboring reverse transcriptase L74V mutant infected in human HeLa P4/R5 cells assessed as inhibition of viral replication; format: functional, organism-based; conditions: Human immunodeficiency virus 1, HeLa; how it was run: as §2
[25] = Cytotoxicity against african green monkey Vero cells after 2 to 4 days by MTT assay; format: cell-based; conditions: chlorocebus sabaeus; how it was run: as §3
HepG2 [26] = test: Mitochondrial toxicity in human HepG2 cells assessed as percent mitochondrial DNA production at 100 uM after 14 days by real-time PCR relative to control; format: cell-based; conditions: hepg2, 336 h
How it was run: (§4)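 Low-passage HepG2 cells seeded at 5,000 cells/well on collagen-coated plates and cultured 14 days with 10 or 100 μM NRTI. mtDNA and β-actin DNA quantified by real-time PCR in duplicate; mtDNA normalized to β-actin and expressed relative to untreated cells. At least two independent experiments; ranges given.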

beta-actin DNA [27] = test: Mitochondrial toxicity in human HepG2 cells assessed as percent inhibition of beta-actin DNA at 10 uM after 14 days by real-time PCR; format: cell-based; how it was run: as §4
beta-actin DNA [28] = test: Mitochondrial toxicity in human HepG2 cells assessed as percent inhibition of beta-actin DNA at 100 uM after 14 days by real-time PCR; format: cell-based; how it was run: as §4
HepG2 [29] = test: Mitochondrial toxicity in human HepG2 cells assessed as percent mitochondrial DNA production at 10 uM after 14 days by real-time PCR relative to control; format: cell-based; conditions: hepg2, 336 h; how it was run: as §4
mitochondrial DNA [30] = test: Mitochondrial toxicity in human HepG2 cells assessed as percent inhibition of mitochondrial DNA at 100 uM after 14 days by real-time PCR; format: cell-based; how it was run: as §4
[31] = system: Human immunodeficiency virus 1; test: Ratio of IC50 for HIV1 harboring reverse transcriptase M184V mutant infected in human HeLa P4/R5 cells to wild type HIV1 infected in human HeLa P4/R5 cells; format: functional; how it was run: as §2
mitochondrial DNA [32] = test: Mitochondrial toxicity in human HepG2 cells assessed as percent inhibition of mitochondrial DNA at 10 uM after 14 days by real-time PCR; format: cell-based; how it was run: as §4
HepG2 [33] = test: Mitochondrial toxicity in human HepG2 cells assessed as percent lactic acid production at 100 uM after 14 days by real-time PCR relative to beta-actin DNA; format: cell-based; conditions: hepg2, 336 h
How it was run: (§5)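 HepG2 cells cultured 14 days with 10 or 100 μM NRTI. Lactic acid quantified with a D-/L-lactic acid enzymatic test kit and expressed relative to β-actin DNA and to untreated control.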

HepG2 [34] = test: Mitochondrial toxicity in human HepG2 cells assessed as percent lactic acid production at 10 uM after 14 days by real-time PCR relative to beta-actin DNA; format: cell-based; conditions: hepg2, 336 h; how it was run: as §5

Compound: Cc1cn([C@H]2C=C[C@@H](COP(=O)(O)OP(=O)(O)OP(=O)(O)O)O2)c(=O)[nH]c1=O [STAVUDINE TRIPHOSPHATE]
- Activity [1]: 4.3 s⁻¹
- Ratio [2]: 1.6 µM⁻¹ s⁻¹
- Selectivity ratio [3]: 2.6
- Kd [4]: 2700 nM

Compound: Nc1ccn([C@H]2CC[C@@H](COP(=O)(O)OP(=O)(O)OP(=O)(O)O)O2)c(=O)n1 [DDCTP]
- Activity [1]: 0.4 s⁻¹
- Ratio [2]: 0.2 µM⁻¹ s⁻¹
- Selectivity ratio [5]: 6.7
- Kd [4]: 2700 nM

Compound: [N-]=[N+]=N[C@H]1C[C@H](n2cnc3c(=O)[nH]c(N)nc32)O[C@@H]1COP(=O)(O)OP(=O)(O)OP(=O)(O)O
- Activity [1]: 4.8 s⁻¹
- Ratio [2]: 1.7 µM⁻¹ s⁻¹
- half-life [6]: 534 min
- Kd [4]: 2800 nM
- Selectivity ratio [7]: 1.1

Compound: CC(C)OC(=O)OCOP(=O)(CO[C@H](C)Cn1cnc2c(N)ncnc21)OCOC(=O)OC(C)C.O=C(O)/C=C/C(=O)O [TENOFOVIR DISOPROXIL FUMARATE]
- IC50 [8]: 4700 nM
- IC50 [9]: 14 nM
- IC50 [10]: 540 nM
- Ratio IC50 [11]: 2.5
- IC50 [12]: 11.4 µM

Compound: Cc1cn([C@H]2C[C@H](N=[N+]=[N-])[C@@H](CO)O2)c(=O)[nH]c1=O [ZIDOVUDINE]
- IC50 [8]: 190 nM
- CC50 [13]: 150 µM
- IC50 [14]: 58.6 µM
- IC50 [15]: 214 µM
- CC50 [16]: 86.2 µM
- IC50 [17]: 11.9 µM
- IC50 [10]: 31 nM
- IC50 [18]: 10.4 µM
- IC50 [19]: 205 µM
- CC50 [20]: > 100 µM
- IC50 [21]: 180 nM
- IC50 [22]: 96.7 µM
- IC50 [12]: 0.21 µM
- CC50 [23]: > 270 µM
- IC50 [24]: 210 nM
- CC50 [25]: > 100 µM

Compound: Cc1cn([C@H]2C[C@H](O)[C@@H](COP(=O)(O)OP(=O)(O)OP(=O)(O)O)O2)c(=O)[nH]c1=O [DEOXYTHYMIDINE_TRIPHOSPHATE]
- Activity [1]: 9.2 s⁻¹
- Ratio [2]: 4.2 µM⁻¹ s⁻¹
- Kd [4]: 2200 nM

Compound: Cc1cn([C@H]2C[C@H](N=[N+]=[N-])[C@@H](COP(=O)(O)OP(=O)(O)OP(=O)(O)O)O2)c(=O)[nH]c1=O
- Activity [1]: 8.8 s⁻¹
- Ratio [2]: 4.4 µM⁻¹ s⁻¹
- Selectivity ratio [3]: 1

Compound: Nc1nc(=O)n([C@@H]2CS[C@H](CO)O2)cc1F [EMTRICITABINE]
- IC50 [8]: 170 nM
- IC50 [9]: 1 nM
- IC50 [10]: 44 nM

Compound: Nc1ccn([C@@H]2CS[C@H](COP(=O)(O)OP(=O)(O)OP(=O)(O)O)O2)c(=O)n1
- Activity [1]: 0.023 s⁻¹
- Ratio [2]: 0.06 µM⁻¹ s⁻¹
- Selectivity ratio [5]: 17.8

Compound: Nc1ccn([C@@H]2CS[C@H](CO)O2)c(=O)n1 [LAMIVUDINE]
- IC50 [8]: 780 nM
- Activity (HepG2 [26]): 0.6%
- inhibition at 336 h, 10 µM (beta-actin DNA [27]): < 1%
- inhibition at 336 h, 100 µM (beta-actin DNA [28]): 94.3%
- IC50 [9]: 30 nM
- IC50 [10]: 600 nM
- Activity (HepG2 [29]): 119%
- inhibition at 336 h, 100 µM (mitochondrial DNA [30]): 100%
- Ratio IC50 [11]: 77
- Ratio IC50 [31]: >75
- IC50 [21]: > 60000 nM
- IC50 [12]: 60.5 µM
- inhibition at 336 h, 10 µM (mitochondrial DNA [32]): < 1%
- Activity (HepG2 [33]): 416%
- Activity (HepG2 [34]): 105%

Compound: Nc1ccn([C@H]2CC[C@@H](CO)O2)c(=O)n1 [ZALCITABINE]
- IC50 [8]: 1400 nM
- inhibition at 336 h, 10 µM (beta-actin DNA [27]): 61.4%
- IC50 [9]: 200 nM
- IC50 [10]: 130 nM
- Activity (HepG2 [29]): 0.3%
- inhibition at 336 h, 10 µM (mitochondrial DNA [32]): 99.9%
- Activity (HepG2 [34]): 170%
